In article PMC2757127 (Platelets, 2008):
Like-named read-outs stand apart in the source and are kept apart here. One block for each compound: values may come before it.

What was measured:
Type in all cases: cell-based
[1] = biological target: T1, LPA3 (Homo sapiens, UniProt Q9UBY5); assay: LPA-elicited Ca2+ transients in RH7777 cells stably expressing LPA3; details: for Effect on LPA3: heterologously expressed LPA3
T1 sequence (Q9UBY5 1-353): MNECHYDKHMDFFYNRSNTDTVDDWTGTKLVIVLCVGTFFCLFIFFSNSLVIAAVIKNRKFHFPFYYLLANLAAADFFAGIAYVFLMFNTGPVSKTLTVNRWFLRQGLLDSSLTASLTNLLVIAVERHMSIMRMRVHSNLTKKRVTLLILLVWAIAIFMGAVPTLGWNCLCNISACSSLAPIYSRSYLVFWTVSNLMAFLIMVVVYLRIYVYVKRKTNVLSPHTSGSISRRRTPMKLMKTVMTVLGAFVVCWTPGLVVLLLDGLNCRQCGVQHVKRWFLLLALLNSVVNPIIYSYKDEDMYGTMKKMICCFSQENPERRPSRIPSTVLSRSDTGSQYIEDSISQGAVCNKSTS

[2] = biological target: LPA4 (Homo sapiens, UniProt Q99677); assay: LPA-elicited Ca2+ transients in CHO cells stably expressing LPA4; details: for Effect on LPA4: Table II, heterologously expressed LPA4
[3] = biological target: LPA2 (Homo sapiens, UniProt Q9HBW0); assay: LPA-elicited Ca2+ transients in RH7777 cells stably expressing LPA2; details: for Effect on LPA2: heterologously expressed LPA2
[4] = biological target: LPA1 (Homo sapiens, UniProt Q92633); assay: LPA-elicited Ca2+ transients in RH7777 cells stably expressing LPA1; details: for Effect on LPA1: heterologously expressed LPA1
How it was run: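 RH7777 cells stably expressing receptor, seeded on poly-L-lysine-coated wells at 5 × 10^4 cells/well overnight. Serum-starved 6 h in modified Krebs buffer (pH 7.4), loaded with Fura-2 AM for 35 min with 2% pluronic acid. Ca2+ recorded as the ratio of 520 nm emission at 340/380 nm excitation. Albumin arm: 15 µM BSA for 5 min before LPA. Quadruplicate.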

[5] = biological target: LPA5 (Homo sapiens, UniProt Q9H1C0); assay: LPA-elicited Ca2+ transients in RH7777 cells transiently transfected with LPA5; details: for Effect on LPA5: heterologously expressed LPA5; for Emax: relative to LPA 18:1
[6] = tested on: human platelets; assay: Measurement of platelet cAMP; details: LPA 0.02–40 µM, 30 s–15 min; iloprost 50 nM, 1 minute
How it was run: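 Human platelets from PRP pretreated with acetylsalicylic acid 1 mM and apyrase 0.3 U/mL (15 min, 37°C), washed, resuspended at 400,000/µL in HEPES buffer with glucose and apyrase (pH 7.4). Stirred suspensions were warmed 2 min at 37°C, then exposed to agonist for the set time. cAMP was measured by enzyme immunoassay. Mean ± SD, n=3 donors; Student's test, P 0.05.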

[7] = tested on: washed human platelets; assay: Platelet shape change; details: read-out: Platelets EC50, Table IV, n=4, mean ± SD
How it was run: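 Washed human platelets were prepared from aspirin (1 mM)/apyrase-treated PRP and resuspended at 400,000/µL in HEPES buffer (pH 7.4) with glucose and 0.6 U/mL apyrase. Stirred at 1100 rpm and 37°C for 2 min, then given increasing agonist concentrations in methanol or FAF-BSA buffer (lipid:BSA 4:1). Shape change read as the fall in light transmission in an aggregometer. Four donors.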

[8] = read-out: LPA5 transiently transfected RH7777 cells EC50, Table IV, mean ± SD
[9] = 15µM FAF-BSA, 5 min pre-incubation

Sequence of LPA5 (Q9H1C0 whole entry): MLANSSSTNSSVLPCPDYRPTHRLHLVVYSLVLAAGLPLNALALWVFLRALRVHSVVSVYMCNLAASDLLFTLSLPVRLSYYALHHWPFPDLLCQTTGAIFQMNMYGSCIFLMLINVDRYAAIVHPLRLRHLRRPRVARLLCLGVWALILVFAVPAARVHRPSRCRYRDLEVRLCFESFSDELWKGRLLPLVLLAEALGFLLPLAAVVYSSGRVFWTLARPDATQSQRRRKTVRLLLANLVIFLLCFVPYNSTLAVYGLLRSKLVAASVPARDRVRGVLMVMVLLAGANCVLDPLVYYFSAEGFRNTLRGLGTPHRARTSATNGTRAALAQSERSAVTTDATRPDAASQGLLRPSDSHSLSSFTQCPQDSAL
Sequence of LPA2 (Q9HBW0 whole entry): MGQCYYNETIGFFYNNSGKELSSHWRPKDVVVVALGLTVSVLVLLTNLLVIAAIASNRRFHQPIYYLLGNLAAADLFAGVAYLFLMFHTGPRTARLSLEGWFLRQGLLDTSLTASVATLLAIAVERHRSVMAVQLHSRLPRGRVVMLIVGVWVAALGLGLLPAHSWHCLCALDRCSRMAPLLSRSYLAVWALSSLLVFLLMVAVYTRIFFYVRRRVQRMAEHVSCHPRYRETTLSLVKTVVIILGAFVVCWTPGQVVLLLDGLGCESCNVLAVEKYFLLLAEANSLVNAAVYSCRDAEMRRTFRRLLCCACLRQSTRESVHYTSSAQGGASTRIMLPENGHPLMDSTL
Sequence of LPA4 (Q99677 whole entry): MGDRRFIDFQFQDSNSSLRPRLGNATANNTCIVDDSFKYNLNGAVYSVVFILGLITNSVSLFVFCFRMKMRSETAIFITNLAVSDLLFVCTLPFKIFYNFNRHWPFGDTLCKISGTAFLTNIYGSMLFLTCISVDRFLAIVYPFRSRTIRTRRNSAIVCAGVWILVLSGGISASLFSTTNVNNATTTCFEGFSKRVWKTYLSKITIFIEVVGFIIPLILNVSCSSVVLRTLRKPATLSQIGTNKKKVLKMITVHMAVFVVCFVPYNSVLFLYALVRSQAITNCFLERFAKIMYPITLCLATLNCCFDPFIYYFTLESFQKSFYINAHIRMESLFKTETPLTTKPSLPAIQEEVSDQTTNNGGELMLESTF
Sequence of LPA1 (Q92633 whole entry): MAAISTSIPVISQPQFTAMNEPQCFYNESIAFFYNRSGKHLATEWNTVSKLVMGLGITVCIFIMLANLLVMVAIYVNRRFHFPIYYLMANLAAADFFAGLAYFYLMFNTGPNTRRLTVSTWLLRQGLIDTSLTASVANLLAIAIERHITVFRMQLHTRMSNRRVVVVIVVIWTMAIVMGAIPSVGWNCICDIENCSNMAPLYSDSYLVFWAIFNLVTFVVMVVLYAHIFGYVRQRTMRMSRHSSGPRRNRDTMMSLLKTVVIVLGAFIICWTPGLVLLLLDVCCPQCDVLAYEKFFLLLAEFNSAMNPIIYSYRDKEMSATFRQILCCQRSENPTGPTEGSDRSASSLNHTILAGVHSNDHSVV

Compound: CCCCCCCCCCCCCCCC(=O)N[C@@H](Cc1ccc(OP(=O)(O)O)cc1)C(=O)O [NPTPA, N-palmitoyl-tyrosine phosphoric acid]
Effect on LPA3 ([1]; Table II): No effect
Effect on LPA4 [2]: No effect
Effect on LPA2 ([3]; Table II): No effect
Effect on LPA1 ([4]; Table II): Antagonist
Ki ([4]; Table II, LPA1, inhibitory binding constant): 0.53 µM
Ki ([4]; read-out: Ki at LPA1, text b35): 0.533 µM
Effect on LPA5 ([5]; Table II): Partial agonist
Emax ([5]; Table II, LPA5): 72.0%

Compound: CCCCCCCCCCCCCCCC(=O)OC[C@@H](O)COP(=O)(O)O [acyl-LPA 16:0]
Change in platelet cAMP levels [6]: did not affect

Compound: CC#CCC(C)[C@H](O)/C=C/[C@@H]1[C@H]2C/C(=C/CCCC(=O)O)C[C@H]2C[C@H]1O (stereo partly drawn) [iloprost]
Change in platelet cAMP levels [6]: robust increase

Compound: fatty acid free bovine serum albumin [FAF-BSA]
Effect on activation of LPA3 by LPA [1, 9]: did not inhibit
Inhibition of LPA4 activation [2, 9]: 40%
Effect on activation of LPA2 by LPA [3, 9]: did not inhibit
Effect on activation of LPA1 by LPA [4, 9]: did not inhibit
Effect on activation of LPA5 by LPA [5, 9]: did not inhibit

Further lines, with some results ahead:

Effect on LPA3 ([1]; Table II): Partial agonist
EC50 ([1]; Table II, LPA3): 0.73 µM
Emax ([1]; Table II, LPA3, relative to LPA 18:1): 81%
Effect on LPA4 [2]: No effect
Effect on LPA2 ([3]; Table II): Partial agonist
EC50 ([3]; Table II, LPA2): 11.9 µM
Emax ([3]; Table II, LPA2, relative to LPA 18:1): 46%
Effect on LPA1 ([4]; Table II): Partial agonist
EC50 ([4]; Table II, LPA1): 0.74 µM
Emax ([4]; Table II, LPA1, relative to LPA 18:1): 63%
Effect on LPA5 ([5]; Table II): Partial agonist
EC50 ([5]; Table II, LPA5): 0.42 µM
Emax ([5]; Table II, LPA5): 23%
Compound: CCCCCCCCCCCCCCCC(=O)N[C@@H](COP(=O)(O)O)C(=O)O [NPSPA, N-palmitoyl-serine phosphoric acid]

EC50 [7]: 0.0046 ± 0.00098 µM
EC50 [5, 8]: 0.0041 ± 0.0021 µM
Compound: CCCCCCCCCCCCCCCCOC[C@@H](O)COP(=O)(O)O [alkyl-LPA 16:0]
Change in platelet cAMP levels [6]: did not affect

EC50 [7]: 0.0202 ± 0.0175 µM
EC50 [5, 8]: 0.0699 ± 0.0214 µM
Compound: CCCCCCCCCCCCCCCCCCOC[C@@H](O)COP(=O)(O)O [alkyl-LPA 18:0]
